Results on 3 compounds are retold here after ChEMBL document CHEMBL1140458, “Design and synthesis of novel antibacterial peptide-resin conjugates” (Bioorg Med Chem Lett, 2007).

Values after ≈ are worked out from the molar mass of the structure shown. Residues, ends and D or L forms follow the SMILES beside them.

For series [1], the system named is Escherichia coli. The experiment in a line: Antibacterial activity against Escherichia coli ATCC 25922 by microdilution method. The series is classed as functional. Put shortly: (§1)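 Modified microdilution method. For the resin conjugates, the amount added to the medium volume was based on the total peptide quantity bound to the resin, as calculated by Fmoc titration.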
On the technique in general: In broth dilution the organism is exposed to a series of concentrations in liquid medium.

Series [2] deals with Pseudomonas aeruginosa. The experiment in a line: Antibacterial activity against Pseudomonas aeruginosa ATCC 9027 by microdilution method. The series is classed as functional. In a few lines: as §1
Series [3] relates to Micrococcus luteus. The experiment in a line: Antibacterial activity against Micrococcus luteus ATCC 9341 by microdilution method. The series is classed as functional. In a few lines: as §1
Series [4] has as its system Staphylococcus aureus. Briefly: Antibacterial activity against Staphylococcus aureus ATCC 6538 by microdilution method. The series is classed as functional. Put shortly:
as §1

A short description of series [5]: Cytotoxicity against human erythrocytes assessed as hemolysis. The settings on record: erythrocyte. The series is classed as cell-based.

In general, MIC refers to the least concentration at which growth counts as inhibited. High values mean a need for much substance, low ones inhibition by little substance. With `CC(C)[C@H](NC(=O)[C@H](CCCCN)NC(=O)[C@H](CCCCN)NC(=O)[C@H](CCCCN)NC(=O)[C@H](CCCCN)NC(=O)[C@H](CCCCN)NC(=O)[C@@H](NC(=O)[C@@H](NC(=O)[C@@H](N)Cc1ccccc1)C(C)C)C(C)C)C(=O)N[C@@H](Cc1ccccc1)C(N)=O` (H-FVVKKKKKVF-NH2), the MIC in series [1], in series [2], in series [3] and in series [4] was over 400 µg/mL in each case.

Take `CC[C@H](C)[C@H](NC(=O)CN)C(=O)NCC(=O)N[C@@H](CCCCN)C(=O)N[C@@H](Cc1ccccc1)C(=O)N[C@@H](CC(C)C)C(=O)N[C@@H](Cc1c[nH]cn1)C(=O)N[C@@H](CO)C(=O)N[C@@H](C)C(=O)N[C@@H](CCCCN)C(=O)N[C@@H](CCCCN)C(=O)N[C@@H](Cc1ccccc1)C(=O)NCC(=O)N[C@@H](CCCCN)C(=O)N[C@@H](C)C(=O)N[C@@H](Cc1ccccc1)C(=O)N[C@H](C(=O)NCC(=O)N[C@@H](CCC(=O)O)C(=O)N[C@H](C(=O)N[C@@H](CCSC)C(=O)N[C@@H](CC(N)=O)C(=O)N[C@@H](CO)C(=O)O)[C@@H](C)CC)C(C)C` [MAGAININ 2] (H-GIGKFLHSAKKFGKAFVGEIMNS-OH): the MIC in series [1] was determined as 50 µg/mL (≈ 20.3 µM); in series [2] it was 25 µg/mL (≈ 10.1 µM); in series [3], 50 µg/mL (≈ 20.3 µM); in series [4], 50 µg/mL (≈ 20.3 µM).

`CC(C)[C@H](NC(=O)[C@H](CCCCN)NC(=O)[C@@H](NC(=O)[C@H](CCCCN)NC(=O)[C@H](Cc1ccccc1)NC(=O)[C@H](CCCCN)NC(=O)[C@@H](NC(=O)[C@H](CCCCN)NC(=O)[C@@H](N)Cc1ccccc1)C(C)C)C(C)C)C(=O)N[C@@H](CCCCN)C(N)=O` (H-FKVKFKVKVK-NH2): the MIC in series [1] is 3.12 µg/mL (≈ 2.5 µM); in series [2] it was 6.25 µg/mL (≈ 5 µM); in series [3] it was 3.12 µg/mL (≈ 2.5 µM); in series [4] it was 1.56 µg/mL (≈ 1.25 µM). The Activity entry in series [5] is “Not Active”.
